{"source": "ChEMBL document CHEMBL1165950", "about": "“Design and synthesis of new potent anticancer pyrazoles with high FLT3 kinase inhibitory selectivity” (Bioorg Med Chem, 2010)", "format_in_all_cases": "functional", "conditions_in_all_cases": "read-out: Activity", "key": {"SF-539": {"system": "SF-539", "test": "Cytotoxicity against human SF539 cells assessed as cell growth at 10 uM", "summary_of_the_method": "(§1)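 NCI-60 screen: cells grown in RPMI 1640 with 5% FBS and 2 mM L-glutamine, plated at 5000–40,000 cells/well according to doubling time, and preincubated 24 h at 37 °C, 5% CO2. The single 10 µM dose (DMSO stock) was added, then incubated 48 h. Cells were TCA-fixed and stained with 0.4% SRB, read at 515 nm, and growth % calculated against time-zero and control plates.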"}, "SNB-19": {"system": "SNB-19", "test": "Cytotoxicity against human SNB19 cells assessed as cell growth at 10 uM", "summary_of_the_method": "as §1"}, "SNB-75": {"system": "SNB-75", "test": "Cytotoxicity against human SNB75 cells assessed as cell growth at 10 uM", "summary_of_the_method": "as §1"}, "U-251": {"system": "U-251", "test": "Cytotoxicity against human U251 cells assessed as cell growth at 10 uM", "summary_of_the_method": "as §1"}, "LOX IMVI": {"system": "LOX IMVI", "test": "Cytotoxicity against human LOXIMVI cells assessed as cell growth at 10 uM", "summary_of_the_method": "as §1"}, "Malme-3M": {"system": "Malme-3M", "test": "Cytotoxicity against human MALME-3M cells assessed as cell growth at 10 uM", "summary_of_the_method": "as §1"}, "M14": {"system": "M14", "test": "Cytotoxicity against human M14 cells assessed as cell growth at 10 uM", "summary_of_the_method": "as §1"}, "MDA-MB-435": {"system": "MDA-MB-435", "test": "Cytotoxicity against human MDA-MB-435 cells assessed as cell growth at 10 uM", "summary_of_the_method": "as §1"}, "SK-MEL-2": {"system": "SK-MEL-2", "test": "Cytotoxicity against human SK-MEL-2 cells assessed as cell growth at 10 uM", "summary_of_the_method": "as §1"}, "SK-MEL-28": {"system": "SK-MEL-28", "test": "Cytotoxicity against human SK-MEL-28 cells assessed as cell growth at 10 uM", "summary_of_the_method": "as §1"}, "SK-MEL-5": {"system": "SK-MEL-5", "test": "Cytotoxicity against human SK-MEL-5 cells assessed as cell growth at 10 uM", "summary_of_the_method": "as §1"}, "UACC-257": {"system": "UACC-257", "test": "Cytotoxicity against human UACC257 cells assessed as cell growth at 10 uM", "summary_of_the_method": "as §1"}, "UACC-62": {"system": "UACC-62", "test": "Cytotoxicity against human UACC62 cells assessed as cell growth at 10 uM", "summary_of_the_method": "as §1"}, "IGROV-1": {"system": "IGROV-1", "test": "Cytotoxicity against human IGROV1 cells assessed as cell growth at 10 uM", "summary_of_the_method": "(§2)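 Single-dose NCI-60 screen at 10 µM. Cells were grown in RPMI 1640 with 5% FBS and 2 mM L-glutamine, then treated for 48 h at 37 °C. Protein was measured by SRB staining with absorbance at 515 nm. Percentage growth was recorded, and inhibition percentage was calculated as 100 minus growth percentage.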"}, "OVCAR-3": {"system": "OVCAR-3", "test": "Cytotoxicity against human OVCAR-3 cells assessed as cell growth at 10 uM", "summary_of_the_method": "as §1"}, "OVCAR-4": {"system": "OVCAR-4", "test": "Cytotoxicity against human OVCAR4 cells assessed as cell growth at 10 uM", "summary_of_the_method": "as §1"}, "OVCAR-5": {"system": "OVCAR-5", "test": "Cytotoxicity against human OVCAR5 cells assessed as cell growth at 10 uM", "summary_of_the_method": "as §1"}, "OVCAR-8": {"system": "OVCAR-8", "test": "Cytotoxicity against human OVCAR8 cells assessed as cell growth at 10 uM", "summary_of_the_method": "as §1"}, "NCI/ADR-RES": {"system": "NCI/ADR-RES", "test": "Cytotoxicity against human NCI/ADR-RES cells assessed as cell growth at 10 uM", "summary_of_the_method": "as §1"}, "SK-OV-3": {"system": "SK-OV-3", "test": "Cytotoxicity against human SKOV3 cells assessed as cell growth at 10 uM", "summary_of_the_method": "as §1"}, "786-0": {"system": "786-0", "test": "Cytotoxicity against human 786-0 cells assessed as cell growth at 10 uM", "summary_of_the_method": "as §2"}, "A498": {"system": "A498", "test": "Cytotoxicity against human A498 cells assessed as cell growth at 10 uM", "summary_of_the_method": "as §2"}, "ACHN": {"system": "ACHN", "test": "Cytotoxicity against human ACHN cells assessed as cell growth at 10 uM", "summary_of_the_method": "as §2"}, "CAKI-1": {"system": "CAKI-1", "test": "Cytotoxicity against human Caki1 cells assessed as cell growth at 10 uM", "summary_of_the_method": "as §2"}, "RXF 393": {"system": "RXF 393", "test": "Cytotoxicity against human RXF393 cells assessed as cell growth at 10 uM", "summary_of_the_method": "as §1"}, "SN12C": {"system": "SN12C", "test": "Cytotoxicity against human SN12C cells assessed as cell growth at 10 uM", "summary_of_the_method": "as §1"}, "TK-10": {"system": "TK-10", "test": "Cytotoxicity against human TK10 cells assessed as cell growth at 10 uM", "summary_of_the_method": "as §1"}, "UO-31": {"system": "UO-31", "test": "Cytotoxicity against human UO31 cells assessed as cell growth at 10 uM", "summary_of_the_method": "as §1"}, "PC-3": {"system": "PC-3", "test": "Cytotoxicity against human PC3 cells assessed as cell growth at 10 uM", "summary_of_the_method": "as §1"}, "DU-145": {"system": "DU-145", "test": "Cytotoxicity against human DU145 cells assessed as cell growth at 10 uM", "summary_of_the_method": "as §2"}}}
{"smiles": "Cc1cc(O)cc(-c2nn(CC#N)cc2-c2ccnc(-c3ccc(C#N)cc3)c2)c1", "values": [{"measurement": "growth at 10 µM", "setting": "SF-539", "value": 76, "unit": "%"}, {"measurement": "growth at 10 µM", "setting": "SNB-19", "value": 85.2, "unit": "%"}, {"measurement": "growth at 10 µM", "setting": "SNB-75", "value": 46.3, "unit": "%"}, {"measurement": "growth at 10 µM", "setting": "U-251", "value": 91.5, "unit": "%"}, {"measurement": "growth at 10 µM", "setting": "LOX IMVI", "value": 81.9, "unit": "%"}, {"measurement": "growth at 10 µM", "setting": "Malme-3M", "value": 125, "unit": "%"}, {"measurement": "growth at 10 µM", "setting": "M14", "value": 90.3, "unit": "%"}, {"measurement": "growth at 10 µM", "setting": "MDA-MB-435", "value": 88.3, "unit": "%"}, {"measurement": "growth at 10 µM", "setting": "SK-MEL-2", "value": 78.5, "unit": "%"}, {"measurement": "growth at 10 µM", "setting": "SK-MEL-28", "value": 88.3, "unit": "%"}, {"measurement": "growth at 10 µM", "setting": "SK-MEL-5", "value": 58.4, "unit": "%"}, {"measurement": "growth at 10 µM", "setting": "UACC-257", "value": 94.2, "unit": "%"}, {"measurement": "growth at 10 µM", "setting": "UACC-62", "value": 62.3, "unit": "%"}, {"measurement": "growth at 10 µM", "setting": "IGROV-1", "value": 77.3, "unit": "%"}, {"measurement": "growth at 10 µM", "setting": "OVCAR-3", "value": 110, "unit": "%"}, {"measurement": "growth at 10 µM", "setting": "OVCAR-4", "value": 79.5, "unit": "%"}, {"measurement": "growth at 10 µM", "setting": "OVCAR-5", "value": 107, "unit": "%"}, {"measurement": "growth at 10 µM", "setting": "OVCAR-8", "value": 72.9, "unit": "%"}, {"measurement": "growth at 10 µM", "setting": "NCI/ADR-RES", "value": 77.7, "unit": "%"}, {"measurement": "growth at 10 µM", "setting": "SK-OV-3", "value": 88.5, "unit": "%"}, {"measurement": "growth at 10 µM", "setting": "786-0", "value": 77.9, "unit": "%"}, {"measurement": "growth at 10 µM", "setting": "A498", "value": 103, "unit": "%"}, {"measurement": "growth at 10 µM", "setting": "ACHN", "value": 65.2, "unit": "%"}, {"measurement": "growth at 10 µM", "setting": "CAKI-1", "value": 84.3, "unit": "%"}, {"measurement": "growth at 10 µM", "setting": "RXF 393", "value": 59.4, "unit": "%"}, {"measurement": "growth at 10 µM", "setting": "SN12C", "value": 73.5, "unit": "%"}, {"measurement": "growth at 10 µM", "setting": "TK-10", "value": 78.4, "unit": "%"}, {"measurement": "growth at 10 µM", "setting": "UO-31", "value": 60.1, "unit": "%"}, {"measurement": "growth at 10 µM", "setting": "PC-3", "value": 95.5, "unit": "%"}, {"measurement": "growth at 10 µM", "setting": "DU-145", "value": 96.3, "unit": "%"}]}
